Laboratory results taken from ChEMBL document CHEMBL3797154, “Design and Synthesis of 1-((1,5-Bis(4-chlorophenyl)-2-methyl-1H-pyrrol-3-yl)methyl)-4-methylpiperazine (BM212) and N-Adamantan-2-yl-N'-((E)-3,7-dimethylocta-2,6-dienyl)ethane-1,2-diamine (SQ109) Pyrrole Hybrid Derivatives: Discovery of Potent Antitubercular Agents Effective against …” (J Med Chem, 2016).
≈ marks a conversion by molar mass, not a printed value. Calls of active or inactive are those of the source. The rule behind the calls is not given here.

What was measured:
[1] = tested on: Mycobacterium tuberculosis variant bovis BCG; test: Antimycobacterial activity against Mycobacterium bovis BCG Pasteur ATCC 35734 assessed as inhibition of mycobacterial growth incubated for 24 hrs by MABA method; format: functional; conditions: Pasteur ATCC 35734, 24 h
[2] = tested on: Mycobacterium tuberculosis; test: Antimycobacterial activity against drug-resistant Mycobacterium tuberculosis isolate MDR1 assessed as inhibition of mycobacterial growth incubated for 9 days; format: functional
Procedure, shortened: (§1)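 MIC by HT-SPOTi on Middlebrook 7H10 agar with 0.05% (v/v) glycerol and 10% (v/v) OADC in 96-well format. Compounds dissolved at 50 mg/mL (stock), two-fold serial dilutions, final 500-0.5 µg/mL. Each well spotted with 2 µL early-to-midlog culture (2x10^3 CFU), incubated at 37 °C until distinct spots in control wells. DMSO-only and isoniazid controls; triplicate.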

[3] = tested on: Mycobacterium tuberculosis; test: Antimycobacterial activity against drug-resistant Mycobacterium tuberculosis isolate MDR2 assessed as inhibition of mycobacterial growth incubated for 9 days; format: functional; procedure, shortened: as §1
[4] = tested on: Mycobacterium tuberculosis; test: Antimycobacterial activity against drug-resistant Mycobacterium tuberculosis isolate MDR1 assessed as inhibition of mycobacterial growth at 500 ug/ml incubated for 9 days; format: functional, organism-based; procedure, shortened: as §1
[5] = tested on: Mycobacterium tuberculosis; test: Antimycobacterial activity against drug-resistant Mycobacterium tuberculosis isolate MDR2 assessed as inhibition of mycobacterial growth at 500 ug/ml incubated for 9 days; format: functional, organism-based; procedure, shortened: as §1

SMILES	MIC [1] [µg/mL]	MIC ([2]; isolate MDR1, 216 h) [µg/mL]	MIC ([3]; isolate MDR2, 216 h) [µg/mL]	MIC [2]	growth inhibition (GI) [4]	MIC [3]	growth inhibition (GI) [5]
Cc1cccc(-n2c(C)cc(CN3CCN(C4C5CC6CC(C5)CC4C6)CC3)c2C)c1 (stereo not given)	62 (≈ 148 µM)	31 (≈ 74.2 µM)	125 (≈ 299 µM)	–	–	–	–
Cc1c(CNC2CCCCC2)cc(-c2ccc(Cl)cc2)n1-c1ccc(Cl)cc1	4 (≈ 9.68 µM)	–	–	–	–	–	–
CC(C)=CCC/C(C)=C/CNCCNC1C2CC3CC(C2)CC1C3 (stereo not given) [SQ109]	2 (≈ 6.05 µM)	–	–	–	–	–	–
Cc1c(CN2CCN(c3ccccc3)CC2)cc(-c2ccc(Cl)cc2)n1-c1ccc(Cl)cc1	2 (≈ 4.2 µM)	3.9 (≈ 8.19 µM)	> 125	–	–	–	–
Cc1cc(CN2CCN(C3C4CC5CC(C4)CC3C5)CC2)c(C)n1-c1ccc(Cl)cc1 (stereo not given)	3.3 (≈ 7.53 µM)	7.8 (≈ 17.8 µM)	16 (≈ 36.5 µM)	–	–	–	–
Cc1cc(CNCc2ccc(F)cc2)c(C)n1-c1ccc(Cl)cc1	0.5 (≈ 1.46 µM)	–	16 (≈ 46.7 µM)	inactive	inactive	–	–
Cc1cc(CN2CCN(C3C4CC5CC(C4)CC3C5)CC2)c(C)n1-c1ccccc1F (stereo not given)	1.3 (≈ 3.08 µM)	7.8 (≈ 18.5 µM)	16 (≈ 38 µM)	–	–	–	–
NNC(=O)c1ccncc1 [ISONIAZID]	–	10 (≈ 72.9 µM)	25 (≈ 182 µM)	–	–	–	–
Cc1c(CN2CCN(C)CC2)cc(-c2ccc(Cl)cc2)n1-c1ccc(Cl)cc1	0.78 (≈ 1.88 µM)	3.9 (≈ 9.41 µM)	16 (≈ 38.6 µM)	–	–	–	–
Cc1cc(CN2CCN(C3CCCCC3)CC2)c(C)n1-c1ccc(Cl)cc1	21 (≈ 54.4 µM)	7.8 (≈ 20.2 µM)	62 (≈ 161 µM)	–	–	–	–
Cc1cc(CN2CCN(C3C[C@@H]4CC[C@H]3C4)CC2)c(C)n1-c1ccc(Cl)cc1 (mixture of isomers)	32	3.9	31	–	–	–	–
Cc1cc(CN2CCN(C3C4CC5CC(C4)CC3C5)CC2)c(C)n1-c1ccc(C(C)C)cc1 (stereo not given)	4 (≈ 8.97 µM)	62 (≈ 139 µM)	125 (≈ 280 µM)	–	–	–	–
Cc1ccc(CNCc2cc(C)n(-c3ccc(Cl)cc3)c2C)cc1	4 (≈ 11.8 µM)	3.9 (≈ 11.5 µM)	7.8 (≈ 23 µM)	–	–	–	–
Cc1c(CN2CCN(c3ccccc3)CC2)c(CN2CCN(c3ccccc3)CC2)c(C)n1-c1ccc(Cl)cc1	> 64	62 (≈ 112 µM)	> 125	–	–	–	–
Cc1cc(CNCc2ccccc2)c(C)n1-c1ccc(F)cc1	13 (≈ 42.2 µM)	7.8 (≈ 25.3 µM)	62 (≈ 201 µM)	–	–	–	–
Cc1cc(CNCc2ccc(Cl)cc2)c(C)n1-c1ccc(Cl)cc1	8 (≈ 22.3 µM)	31 (≈ 86.3 µM)	> 125	–	–	–	–
Cc1cc(CNCCc2ccccc2)c(C)n1-c1ccc(Cl)cc1	16 (≈ 47.2 µM)	1.9 (≈ 5.61 µM)	7.8 (≈ 23 µM)	–	–	–	–
Cc1cc(CNC2C3CC4CC(C3)CC2C4)c(C)n1-c1ccc(Cl)cc1 (stereo not given)	2 (≈ 5.42 µM)	3.9 (≈ 10.6 µM)	125 (≈ 339 µM)	–	–	–	–
Cc1c(CN2CCN(C3C4CC5CC(C4)CC3C5)CC2)cc(-c2ccc(Cl)cc2)n1-c1ccc(Cl)cc1 (stereo not given)	64 (≈ 120 µM)	125 (≈ 234 µM)	125 (≈ 234 µM)	–	–	–	–
Cc1c(CN2CCN(C3CC4CCC3C4)CC2)cc(-c2ccc(Cl)cc2)n1-c1ccc(Cl)cc1 (mixture of isomers)	64	–	–	–	–	–	–
Cc1c(CNCc2ccccc2)cc(-c2ccc(Cl)cc2)n1-c1ccc(Cl)cc1	8 (≈ 19 µM)	–	–	–	–	–	–
Cc1cc(CNOCc2ccccc2)c(C)n1-c1ccc(Cl)cc1	> 64	125 (≈ 367 µM)	–	–	–	inactive	inactive
Cc1cc(CN2CCN(C34CC5CC(CC(C5)C3)C4)CC2)c(C)n1-c1ccc(Cl)cc1	16 (≈ 36.5 µM)	125 (≈ 285 µM)	125 (≈ 285 µM)	–	–	–	–
Cc1cc(/C=N\OCc2ccccc2)c(C)n1-c1ccc(Cl)cc1	> 64	> 125	> 125	–	–	–	–
Cc1c(CN2CCN(C34CC5CC(CC(C5)C3)C4)CC2)cc(-c2ccc(Cl)cc2)n1-c1ccc(Cl)cc1	2 (≈ 3.74 µM)	16 (≈ 29.9 µM)	62 (≈ 116 µM)	–	–	–	–
Cc1cc(CN2CCN(c3ccccc3)CC2)c(C)n1-c1ccc(Cl)cc1	32 (≈ 84.2 µM)	31 (≈ 81.6 µM)	> 125	–	–	–	–
Cc1cc(CNC2CCCCC2)c(C)n1-c1ccc(Cl)cc1	0.4 (≈ 1.26 µM)	0.5 (≈ 1.58 µM)	16 (≈ 50.5 µM)	–	–	–	–
Cc1cc(CNCc2ccccc2)c(C)n1-c1ccc(Cl)cc1	0.5 (≈ 1.54 µM)	1 (≈ 3.08 µM)	3.9 (≈ 12 µM)	–	–	–	–
Cc1cc(CNOCc2ccccc2)c(C)n1-c1ccc(F)cc1	> 64	62 (≈ 191 µM)	> 125	–	–	–	–
